In publication PMC6844228 (International Journal of Nanomedicine, 2019):

How the values were obtained:
[1] = system: mouse sarcoma S180 cells; experiment: Cell Counting Kit-8 cytotoxicity assay, S180; type: cell-based; settings: S-180, 48 h
Outline: (§1)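 Cells were seeded at 5×10^3 per well in DMEM with 10% FBS, 100 μg/mL streptomycin and 100 IU/mL penicillin, then held 24 h at 37°C under 5% CO2. Medium was replaced with test compound at CA4-equivalent concentrations of 0.0025, 0.025, 0.25, 2.5, 25, 125 and 250 μM for 48 h. Then 10% CCK-8 was added for 1.5 h at 37°C and A450 read. Viability was calculated against control and blank wells, and IC50 derived.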

[2] = system: human hepatocellular liver carcinoma HepG2 cells; experiment: Cell Counting Kit-8 cytotoxicity assay, HepG2; type: cell-based; settings: HepG2, 48 h
Outline: as §1

[3] = system: human breast adenocarcinoma MCF-7 cells; experiment: Cell Counting Kit-8 cytotoxicity assay, MCF-7; type: cell-based; settings: MCF7, 48 h
Outline: as §1

[4] = In vivo biodistribution in S180 tumor-bearing mice; settings: iv, drug-equivalent doses of 28 mg/kg CA4P, heart, kidney, liver, spleen, lung
[5] = In vivo pharmacokinetics after tail vein injection; settings: 2 h following injection, SD rats
Outline: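 Male rats (180–200 g) were fasted 12 h, then dosed into the tail vein at drug-equivalent 28 mg/kg of phosphate prodrug. Orbital-vein blood was taken at 2, 5, 10, 15, 20, 30 and 45 min and at 1, 1.5, 2, 4, 6 and 10 h, into heparinized vials. Plasma was separated (4,000 rpm, 10 min), stored at −20°C, and prodrug and released parent drug were quantified by HPLC. n=6, mean ± SD.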

Detection of prodrug in plasma [5] | Compound | IC50 [1] | IC50 [2] | IC50 [3] | Tissue detection of prodrug [4]
 | COc1ccc(/C=C\c2cc(OC)c(OC)c(OC)c2)cc1O [CA4, combretastatin A4] | < 1 nM | 64 ± 6 nM | 4 ± 2 nM | 
could not be detected | COc1ccc(/C=C\c2cc(OC)c(OC)c(OC)c2)cc1OP(=O)(O)O [CA4P, combretastatin A4 phosphate] | < 1 nM | 179 ± 53 nM | 50 ± 8 nM | could be detected in the heart, liver, spleen, lung, kidney, and tumor
